Assay results: ChEMBL document CHEMBL2150901, “Synthesis and biological activity of tricyclic cycloalkylimidazo-, pyrimido- and diazepinopurinediones” (Eur J Med Chem, 2011)
Activity calls are given as the source filed them. The calls are words filed in the database; no cut-off is given here.

Legend:
[1] = system: Rattus norvegicus; assay: Anticonvulsant activity in po dosed Sprague-Dawley albino rat assessed as protection against maximal electroshock-induced seizures; assay type: functional
[2] = system: Rattus norvegicus; assay: Anticonvulsant activity in po dosed Sprague-Dawley albino rat assessed as protection against subcutaneous pentylenetetrazole-induced seizures; assay type: functional
[3] = target: T1, Adenosine receptor A2a (Homo sapiens, UniProt P29274); details: CHO, 10 uM
T1 sequence (P29274 whole entry): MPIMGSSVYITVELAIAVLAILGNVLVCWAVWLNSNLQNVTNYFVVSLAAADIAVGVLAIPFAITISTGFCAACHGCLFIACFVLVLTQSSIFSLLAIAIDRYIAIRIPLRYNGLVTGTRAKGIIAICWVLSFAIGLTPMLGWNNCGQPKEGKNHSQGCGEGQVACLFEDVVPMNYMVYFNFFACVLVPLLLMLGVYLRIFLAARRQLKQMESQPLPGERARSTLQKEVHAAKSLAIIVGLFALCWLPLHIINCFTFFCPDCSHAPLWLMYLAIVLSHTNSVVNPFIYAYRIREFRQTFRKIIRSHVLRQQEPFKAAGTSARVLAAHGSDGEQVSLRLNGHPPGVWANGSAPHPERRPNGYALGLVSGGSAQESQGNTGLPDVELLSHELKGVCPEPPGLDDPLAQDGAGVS

[4] = target: T2, Adenosine receptor A1 (Rattus norvegicus) (UniProt P25099); assay: Displacement of [3H]CCPA from adenosine A1 receptor in rat brain cortical membrane at 25 uM; assay type: cell membranes
T2 sequence (whole entry): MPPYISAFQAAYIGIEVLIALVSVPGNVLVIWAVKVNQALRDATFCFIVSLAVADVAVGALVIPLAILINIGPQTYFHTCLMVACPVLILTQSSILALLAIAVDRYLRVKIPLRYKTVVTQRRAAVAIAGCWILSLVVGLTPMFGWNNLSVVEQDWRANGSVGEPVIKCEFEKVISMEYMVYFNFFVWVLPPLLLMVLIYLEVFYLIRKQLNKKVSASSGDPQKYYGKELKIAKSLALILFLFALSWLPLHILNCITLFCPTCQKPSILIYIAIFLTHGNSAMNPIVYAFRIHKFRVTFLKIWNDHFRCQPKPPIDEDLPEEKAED

[5] = target: T3, Adenosine receptor A2b (Homo sapiens) (UniProt P29275); assay: Displacement of [3H]PSB-603 from human recombinant adenosine A2B receptor expressed in CHO cells at 10 uM; assay type: cell-based
T3 sequence (whole entry): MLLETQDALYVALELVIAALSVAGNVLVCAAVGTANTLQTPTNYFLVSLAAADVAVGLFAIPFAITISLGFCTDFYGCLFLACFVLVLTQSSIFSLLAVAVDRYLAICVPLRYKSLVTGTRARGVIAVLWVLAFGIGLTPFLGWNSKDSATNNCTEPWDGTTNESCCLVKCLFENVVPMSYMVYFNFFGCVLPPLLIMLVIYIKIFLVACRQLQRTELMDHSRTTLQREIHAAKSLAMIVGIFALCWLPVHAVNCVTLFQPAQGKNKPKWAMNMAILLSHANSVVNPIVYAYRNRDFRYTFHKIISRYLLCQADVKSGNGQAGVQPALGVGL
Summary of the method: (§1)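 CHO cell membranes expressing the human receptor. Radioligands: A1 [3H]CCPA; A2B [3H]ZM241385 or [3H]PSB-603; A3 [3H]PSB-11. […] Potent compounds run at 6–7 concentrations spanning 3 orders of magnitude; Ki ± SEM.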

[6] = target: T4, Adenosine receptor A2b (Homo sapiens, UniProt P29275); assay: Displacement of [3H]PSB-603 from human recombinant adenosine A2B receptor expressed in CHO cells; assay type: cell-based; summary of the method: as §1
T4 sequence (P29275 whole entry): T3 sequence (whole entry)

[7] = system: Mus musculus; assay: Anticonvulsant activity in F1 albino mouse assessed as protection against maximal electroshock-induced seizures at 300 mg/kg, ip after 0.25 hrs; assay type: functional, organism-based; set-up: dose 300 mg/kg
Summary of the method: (§2)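 Male albino F-1 mice (18–25 g), groups of 1–5 (rotorod 2–8). Compound given ip as a suspension in 0.5% methylcellulose at 30, 100 and 300 mg/kg. Seizures by maximal electroshock or subcutaneous pentylenetetrazole; neurotoxicity by rotorod. Read at 0.5 and 4 h, with some at 0.25, 1 and 2 h. Value is the minimum active dose, with protected (or toxic)/tested animals.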

[8] = target: T5, Adenosine receptor A1 (Rattus norvegicus, UniProt P25099); assay: Displacement of [3H]CCPA from adenosine A1 receptor in rat brain cortical membrane; assay type: cell membranes
T5 sequence (P25099 whole entry): T2 sequence (whole entry)

[9] = species on record: Rattus norvegicus; assay: Selectivity ratio of Ki for adenosine A1 receptor in rat brain cortical membrane to Ki for adenosine A2A receptor in rat brain striatal membrane; assay type: cell membranes
Summary of the method: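 Ki ratios from radioligand competition binding. Rat A1 used brain cortical membranes and rat A2A used brain striatal membranes. Human A1 and A2A used membranes of CHO cells expressing the receptors. A1 radioligand [³H]CCPA; A2A radioligand [³H]MSX-2. Potent compounds were tested at 6–7 concentrations spanning 3 orders of magnitude.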

[10] = system: Mus musculus; assay: Anticonvulsant activity in F1 albino mouse assessed as protection against subcutaneous pentylenetetrazole-induced seizures at 300 mg/kg, ip after 0.5 hrs; assay type: functional, organism-based; set-up: dose 300 mg/kg; summary of the method: as §2
[11] = system: Mus musculus; assay: Neurotoxicity in F1 albino mouse assessed as minimal motor impairment at 300 mg/kg, ip after 1 hr by rotorod test; assay type: toxicity, organism-based; set-up: dose 300 mg/kg, route intraperitoneal; details: in vivo; summary of the method: as §2
[12] = system: Mus musculus; assay: Neurotoxicity in F1 albino mouse assessed as minimal motor impairment at 300 mg/kg, ip after 0.25 hrs by rotorod test; assay type: toxicity, organism-based; set-up: dose 300 mg/kg, route intraperitoneal; details: in vivo; summary of the method: as §2
[13] = system: Mus musculus; assay: Anticonvulsant activity in F1 albino mouse assessed as protection against maximal electroshock-induced seizures at 300 mg/kg, ip after 4 hrs; assay type: functional, organism-based; set-up: dose 300 mg/kg; summary of the method: as §2
[14] = target: Adenosine receptor A2a (Rattus norvegicus, UniProt P30543); assay: Displacement of [3H]MSX-2 from adenosine A2A receptor in rat brain striatal membrane; assay type: cell membranes
Sequence of Adenosine receptor A2a (Rattus norvegicus, UniProt P30543) (P30543 whole entry): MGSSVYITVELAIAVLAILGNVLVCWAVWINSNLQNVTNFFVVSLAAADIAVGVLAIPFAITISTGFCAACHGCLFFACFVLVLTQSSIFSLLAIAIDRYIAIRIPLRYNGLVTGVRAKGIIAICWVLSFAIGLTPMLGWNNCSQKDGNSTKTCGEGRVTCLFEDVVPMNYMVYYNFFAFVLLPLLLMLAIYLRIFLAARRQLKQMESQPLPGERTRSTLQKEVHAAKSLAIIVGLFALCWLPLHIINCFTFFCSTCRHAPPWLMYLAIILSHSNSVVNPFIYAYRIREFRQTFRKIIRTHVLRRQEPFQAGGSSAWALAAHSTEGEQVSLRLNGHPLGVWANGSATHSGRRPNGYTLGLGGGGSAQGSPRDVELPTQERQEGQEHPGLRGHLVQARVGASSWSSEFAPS

[15] = system: Mus musculus; assay: Anticonvulsant activity in F1 albino mouse assessed as protection against subcutaneous pentylenetetrazole-induced seizures at 300 mg/kg, ip after 4 hrs; assay type: functional, organism-based; set-up: dose 300 mg/kg; summary of the method: as §2
[16] = target: T6, Adenosine receptor A1 (Homo sapiens) (UniProt P30542); assay: Displacement of [3H]CCPA from human recombinant adenosine A1 receptor expressed in CHO cells at 10 uM; assay type: cell-based; summary of the method: as §1
T6 sequence (whole entry): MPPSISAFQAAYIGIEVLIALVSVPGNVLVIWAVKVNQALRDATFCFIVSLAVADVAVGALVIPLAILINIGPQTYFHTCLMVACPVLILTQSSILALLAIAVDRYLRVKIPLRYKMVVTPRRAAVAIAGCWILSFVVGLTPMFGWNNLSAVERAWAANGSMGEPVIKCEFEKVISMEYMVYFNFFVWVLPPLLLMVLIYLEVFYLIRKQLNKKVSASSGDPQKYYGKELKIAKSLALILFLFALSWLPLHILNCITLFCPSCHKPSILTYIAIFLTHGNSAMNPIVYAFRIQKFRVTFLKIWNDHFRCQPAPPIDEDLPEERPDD

[17] = target: T1, Adenosine receptor A2a; assay: Displacement of [3H]MSX-2 from human recombinant adenosine A2A receptor expressed in CHO cells; assay type: cell-based
[18] = system: Mus musculus; assay: Anticonvulsant activity in F1 albino mouse assessed as protection against subcutaneous pentylenetetrazole-induced seizures at 300 mg/kg, ip after 0.25 hrs; assay type: functional, organism-based; set-up: dose 300 mg/kg; summary of the method: as §2
[19] = system: Mus musculus; assay: Anticonvulsant activity in F1 albino mouse assessed as protection against maximal electroshock-induced seizures at 300 mg/kg, ip after 0.5 hrs; assay type: functional, organism-based; set-up: dose 300 mg/kg; summary of the method: as §2
[20] = target: Adenosine receptor A2a (Rattus norvegicus) (UniProt P30543); details: Brain, Membrane, 25 uM
Sequence of Adenosine receptor A2a (Rattus norvegicus) (P30543 whole entry): as the sequence (P30543 whole entry) above

[21] = system: Mus musculus; assay: Anticonvulsant activity in F1 albino mouse assessed as protection against subcutaneous pentylenetetrazole-induced seizures at 300 mg/kg, ip after 1 hr; assay type: functional, organism-based; set-up: dose 300 mg/kg; summary of the method: as §2
[22] = target: T7, Adenosine receptor A3 (Homo sapiens, UniProt P0DMS8); assay: Displacement of [3H]PSB-11 from human recombinant adenosine A3 receptor expressed in CHO cells; assay type: cell-based
T7 sequence (P0DMS8 whole entry): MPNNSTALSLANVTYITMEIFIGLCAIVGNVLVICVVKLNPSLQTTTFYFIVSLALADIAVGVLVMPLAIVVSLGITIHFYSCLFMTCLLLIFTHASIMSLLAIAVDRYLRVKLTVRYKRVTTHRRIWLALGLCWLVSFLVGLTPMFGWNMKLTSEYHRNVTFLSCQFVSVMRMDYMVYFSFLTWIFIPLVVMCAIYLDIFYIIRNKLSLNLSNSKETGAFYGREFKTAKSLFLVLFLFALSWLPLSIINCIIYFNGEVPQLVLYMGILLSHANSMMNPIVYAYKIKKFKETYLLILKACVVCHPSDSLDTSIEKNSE

[23] = system: Mus musculus; assay: Neurotoxicity in F1 albino mouse assessed as minimal motor impairment at 300 mg/kg, ip after 4 hrs by rotorod test; assay type: toxicity, organism-based; set-up: dose 300 mg/kg, route intraperitoneal; details: in vivo; summary of the method: as §2
[24] = system: Mus musculus; assay: Anticonvulsant activity in F1 albino mouse assessed as protection against maximal electroshock-induced seizures at 300 mg/kg, ip after 1 hr; assay type: functional, organism-based; set-up: dose 300 mg/kg; summary of the method: as §2
[25] = system: Mus musculus; assay: Neurotoxicity in F1 albino mouse assessed as minimal motor impairment at 300 mg/kg, ip after 0.5 hrs by rotorod test; assay type: toxicity, organism-based; set-up: dose 300 mg/kg, route intraperitoneal; details: in vivo; summary of the method: as §2
[26] = target: T8, Adenosine receptor A1 (Homo sapiens, UniProt P30542); assay: Displacement of [3H]CCPA from human recombinant adenosine A1 receptor expressed in CHO cells; assay type: cell-based
T8 sequence (P30542 whole entry): T6 sequence (whole entry)

[27] = target: T2, Adenosine receptor A1 (Rattus norvegicus); details: Brain, 10 uM
[28] = target: T9, Adenosine receptor A3 (Homo sapiens) (UniProt P0DMS8); assay: Displacement of [3H]PSB-11 from human recombinant adenosine A3 receptor expressed in CHO cells at 10 uM; assay type: cell-based; summary of the method: as §1
T9 sequence (whole entry): T7 sequence (P0DMS8 whole entry)

[29] = system: Mus musculus; assay: Neurotoxicity in F1 albino mouse assessed as minimal motor impairment at 100 mg/kg, ip after 0.5 hrs by rotorod test; assay type: toxicity, organism-based; set-up: dose 100 mg/kg, route intraperitoneal; details: in vivo; summary of the method: as §2
[30] = target: T3, Adenosine receptor A2b (Homo sapiens); details: CHO, 10 uM
[31] = system: Mus musculus; assay: Toxicity in F1 albino mouse assessed as myoclonic jerks at 300 mg/kg, ip after 0.5 hrs; assay type: organism-based; set-up: dose 300 mg/kg, route intraperitoneal; details: in vivo
Summary of the method: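 Male albino F-1 mice (18–25 g) were dosed i.p. with a suspension in 0.5% methylcellulose in water at 30, 100 and 300 mg/kg. Screening used MES, subcutaneous pentylenetetrazole (ScMet) and rotorod tests, with 1–5 mice per seizure test.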

SMILES | inhibition [5] | Ki [6] | Activity [7] | Ki [8] | Ratio Ki [9] | Activity [10] | Activity [11] | Activity [12] | Activity [13] | Ki [14] | Activity [15] | inhibition [16] | Ki [17] | Activity [18] | Activity [19] | Activity [21] | Ki [22] | Activity [23] | Activity [24] | Ki [26] | further results
CCCC(CCC)C(=O)O [VALPROIC ACID] |  |  |  |  |  |  |  |  |  |  |  |  |  |  |  |  |  |  |  |  | ED50 [1]: 287 mg/kg; ED50 [2]: 209 mg/kg
Cn1c(=O)c2c(nc3n2CCCN3C23CC4CC(CC(C4)C2)C3)n(C)c1=O | 0% | > 10 µM | inactive | > 10 µM | 1 | inactive | Non-toxic | Non-toxic | inactive | > 10 µM | inactive | 15% | > 10 µM | inactive | inactive | inactive | 1.29 µM | Non-toxic | inactive | > 10 µM | inhibition [3]: 0%; inhibition [4]: 7%; inhibition [20]: 13%; Activity [25]: Non-toxic
Cn1c(=O)c2c(nc3n2CCN3C2CCCCC2)n(C)c1=O | 11% | > 10 µM | inactive | > 10 µM | > 4 | Active | Non-toxic | Non-toxic | inactive | 2.58 µM | inactive | 41% | 1.61 µM | inactive | inactive | inactive | > 10 µM | Non-toxic | inactive | > 10 µM | inhibition [27]: 27%; inhibition [28]: 12%; Activity [29]: Non-toxic
CCn1c(=O)c2c(nc(/C=C/c3ccc(OC)c(OC)c3)n2C)n(CC)c1=O [ISTRADEFYLLINE] |  |  |  |  |  |  |  |  |  |  |  |  |  |  |  |  | 4.47 µM |  |  | 2.07 µM | inhibition [30]: 47%
Cn1c(=O)c2c(nc3n2CCCCN3C2CCCCCCC2)n(C)c1=O | 0% | > 10 µM | inactive | > 10 µM | > 1 | inactive | Non-toxic | Non-toxic | inactive | 6.86 µM | inactive | 29% | 2.4 µM | inactive | inactive | inactive | 1.67 µM | Non-toxic | inactive | > 10 µM | inhibition [4]: 16%; Activity [31]: Toxic; Activity [29]: Non-toxic
